Test results published in article PMC10596003 (ACS Chemical Biology, 2023).
Like-named read-outs stand apart in the source and are kept apart here.

Experiments:
SAMHD1 A1 site = SAMHD1 A1 site (Homo sapiens, UniProt Q9Y3Z3); assay: fluorescence anisotropy competitive binding assay with 5′-FAM-pdGpdGpdG-3′ probe; details: competition with 5′ FAM-pdGpdGpdG-3′ probe
SAMHD1 [1] = target: T1, SAMHD1 (Homo sapiens, UniProt Q9Y3Z3); assay: glutaraldehyde protein cross-linking assay of oligomeric state; details: for D (%), dimer / T (%), tetramer: 500 μM ligand, 600 nM SAMHD1; for effect on oligomeric state: 500 μM analog (dGTPαS 100 μM), 0.6 μM SAMHD1
T1 sequence (Q9Y3Z3 whole entry): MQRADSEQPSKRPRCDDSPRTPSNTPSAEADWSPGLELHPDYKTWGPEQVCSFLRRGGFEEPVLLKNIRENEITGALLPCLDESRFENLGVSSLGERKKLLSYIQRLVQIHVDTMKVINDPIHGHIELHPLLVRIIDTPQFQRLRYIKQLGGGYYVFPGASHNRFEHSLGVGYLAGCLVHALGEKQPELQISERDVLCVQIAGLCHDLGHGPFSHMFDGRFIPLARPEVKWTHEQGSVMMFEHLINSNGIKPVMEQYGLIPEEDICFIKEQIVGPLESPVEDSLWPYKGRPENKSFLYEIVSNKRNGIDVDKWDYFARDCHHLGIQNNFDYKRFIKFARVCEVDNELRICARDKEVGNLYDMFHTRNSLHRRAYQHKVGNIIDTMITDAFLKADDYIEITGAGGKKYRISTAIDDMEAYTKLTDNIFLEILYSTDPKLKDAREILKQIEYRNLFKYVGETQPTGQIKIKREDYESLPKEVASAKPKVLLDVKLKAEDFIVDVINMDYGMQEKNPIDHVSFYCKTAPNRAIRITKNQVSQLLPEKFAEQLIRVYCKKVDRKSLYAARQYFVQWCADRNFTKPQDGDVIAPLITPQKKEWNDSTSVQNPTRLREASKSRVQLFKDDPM

SAMHD1 [2] = target: T1, SAMHD1; assay: malachite green; type: biochemical; details: for IC50: 50 μM GTP and 50 μM dATP, 11-point dose response; for inhibition at 500 µM: read-out: dNTPase inhibition (%, [I] = 500 μM)
[3] = target: SAMHD1 binding to ssRNA32 (Homo sapiens, UniProt Q9Y3Z3); assay: fluorescence anisotropy displacement of 5′-FAM-labeled ssRNA32; details: read-out: EC50 ssRNA displacement; 1 μM SAMHD1, 0.5 μM ssRNA32
SAMHD1 binding to ssRNA32, sequence (Q9Y3Z3 whole entry): as above
Outline: (§1)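 SAMHD1 (1 μM) was preincubated with 0.5 μM 5′-FAM-labelled 32mer ssDNA or ssRNA; the two strands have identical base sequences. […] SD from triplicate experiments.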

[4] = target: SAMHD1 binding to ssDNA32 (Homo sapiens, UniProt Q9Y3Z3); assay: fluorescence anisotropy displacement of 5′-FAM-labeled ssDNA32; details: read-out: EC50 ssDNA displacement; 1 μM SAMHD1, 0.5 μM ssDNA32
SAMHD1 binding to ssDNA32, sequence (Q9Y3Z3 whole entry): as above
Outline: as §1

SAMHD1 A1 site, sequence (Q9Y3Z3 whole entry): as above

Row | Kd (SAMHD1 A1 site; read-out: binding Kd) | D (%), dimer (SAMHD1 [1]) | T (%), tetramer (SAMHD1 [1]) | Kd (SAMHD1 A1 site; binding Kd (μM)) | SMILES | further results
1 | 210 ± 32 µM | 88% | 0% |  | Nc1nc2c(ncn2[C@@H]2O[C@H](COP(=O)(O)OP(=O)(O)O)[C@@H](O)[C@H]2O)c(=O)[nH]1 [GDP] | effect on oligomeric state (SAMHD1 [1]): can induce dimerization
2 | 110 ± 41 µM | 87% | 0% |  | Nc1nc2c(ncn2[C@@H]2O[C@H](COP(=O)(O)O)[C@@H](O)[C@H]2O)c(=O)[nH]1 [GMP] | 
3 | 61 ± 11 µM |  | 30% |  | Nc1nc2c(ncn2[C@@H]2O[C@H](COP(=O)(O)OP(=O)(O)OP(=O)(O)O)[C@@H](O)[C@H]2O)c(=O)[nH]1 [GTP] | EC50 [3]: 170 ± 32 µM; effect on oligomeric state (SAMHD1 [1]): induced complete dimerization; EC50 [4]: 89 ± 25 µM
4 |  | 80% | 0% | 79 ± 20 µM | Nc1nc2c(ncn2[C@H]2C[C@H](O)[C@@H](CO)O2)c(=O)[nH]1 [dG, deoxyguanosine] | IC50 (SAMHD1 [2]; IC50 (μM)): 130 ± 89 µM; inhibition at 500 µM (SAMHD1 [2]): 65 ± 2.4%
5 |  | 64% | 0% | 500 ± 185 µM | Nc1nc2c(ncn2[C@@H]2O[C@H](CO)[C@@H](O)[C@H]2O)c(=O)[nH]1 [rG, guanosine] | inhibition at 500 µM (SAMHD1 [2]): 6 ± 8.5%

Continued, compound first:

Row | SMILES | Kd (SAMHD1 A1 site; read-out: binding Kd) | D (%), dimer (SAMHD1 [1]) | T (%), tetramer (SAMHD1 [1]) | Kd (SAMHD1 A1 site; binding Kd (μM)) | further results
6 | Nc1nc2c(ncn2[C@H]2C[C@H](OP(=O)(O)O[C@H]3C[C@H](n4cnc5c(N)ncnc54)O[C@@H]3CO)[C@@H](CO)O2)c(=O)[nH]1 [5′-dGpdA-5′] | 70 ± 13 µM | 93% | 0% |  | 
7 | Cn1c[n+]([C@@H]2O[C@H](COP(=O)([O-])OP(=O)(O)OP(=O)(O)O)[C@@H](O)[C@H]2O)c2nc(N)[nH]c(=O)c21 [Compound 7-Me-GTP] | > 1000 µM |  |  |  | 
8 | Nc1nc2c(nc(Br)n2[C@H]2C[C@H](O)[C@@H](CO)O2)c(=O)[nH]1 [Compound 8-bromo-dG, 8-bromo-deoxyguanosine] |  | 62% | 0% | > 1000 µM | 
9 | Nc1nc2c([nH]c(=O)n2[C@H]2C[C@H](O)[C@@H](CO)O2)c(=O)[nH]1 [Compound 8-oxo-dG, 8-oxo-deoxyguanosine] |  | 37% | 0% | > 1000 µM | 
10 | O=C(O)c1cccc(-c2cccc(Br)c2)c1 [Compound 1023, 3′-bromobiphenyl-3-carboxylic acid] |  | 17% | 0% | > 500 µM | IC50 (SAMHD1 [2]; IC50 (μM)): 220 ± 150 µM
11 | Nc1nc2c(ncn2COCCO)c(=O)[nH]1 [acyclovir] |  | 78% | 0% |  | inhibition at 500 µM (SAMHD1 [2]): 68 ± 31%
12 | Nc1ncnc2c1ncn2[C@H]1C[C@H](O)[C@@H](COP(=O)(O)O)O1 [dAMP] | > 1000 µM | 32% | 0% |  | 
13 | Nc1nc2c(ncn2[C@H]2C[C@H](O)[C@@H](COP(=O)(O)OP(=O)(O)O)O2)c(=O)[nH]1 [dGDP] | 130 ± 28 µM | 39% | 56% |  | effect on oligomeric state (SAMHD1 [1]): induced tetramerization
14 | Nc1nc2c(ncn2[C@H]2C[C@H](O)[C@@H](COP(=O)(O)O)O2)c(=O)[nH]1 [dGMP] | 140 ± 43 µM | 91% | 0% |  | IC50 (SAMHD1 [2]): 110 ± 47 µM
15 | Nc1nc2c(ncn2[C@H]2C[C@H](O)[C@@H](COP(O)(=S)OP(=O)(O)OP(=O)(O)O)O2)c(=O)[nH]1 (some centres unmarked) [dGTPαS] |  |  |  |  | effect on oligomeric state (SAMHD1 [1]): induced tetramerization
